Active and inactive are the calls of the source. No cut-off for these calls is given here.
Legend:
[1] = system: RAW264.7; assay: Immunomodulatory activity in mouse RAW264.7 cells assessed as inhibition of LPS-induced ROS level at 5 uM after 24 hrs by H2DCFDA probe based fluorescence assay relative to control; assay type: functional; conditions: RAW264.7, 24 h
Summary of the method: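 RAW 264.7 macrophages allowed to adhere 2 h at 37 °C, 5% CO2, then given compounds (5 μM) co-incubated with E. coli serotype 055:B5 LPS (1.0 μg/mL) for 24 h. DCFH-DA then added (final 10 μM) for 10 min at 37 °C. Fluorescence read at 485/518 nm; % reduction of LPS-induced ROS. At least triplicate, mean ± SD.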

[2] = system: RAW264.7; assay: Induction of ROS generation in mouse RAW264.7 cells at 5 uM after 24 hrs by H2DCFDA probe based fluorescence assay; assay type: functional, cell-based
Summary of the method: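 Adhered RAW 264.7 macrophages (2 h, 37 °C, 5% CO2) exposed to compounds at 5 μM without LPS for 24 h, compared with untreated cells. 2,7-Dichlorodihydrofluorescein diacetate added (final 10 μM) for an additional 10 min at 37 °C. Dichlorofluorescein fluorescence measured at λex/λem 485/518 nm. At least triplicate.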

[3] = system: RAW264.7; assay: Cytotoxicity against mouse RAW264.7 cells assessed as reduction in cell viability after 24 hrs by MTS assay; assay type: functional, cell-based; conditions: RAW264.7, 24 h
Summary of the method: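 RAW 264.7 murine macrophages (DMEM, 10% FBS, 37 °C, 5% CO2) seeded 6 × 10^3 cells/well and cultured 2 h. Medium then replaced with compound-containing medium (1.25−10.0 μM range), 24 h exposure. MTS reagent added, formazan read 2 h later at 492 nm with 690 nm background. IC50 reported; at least triplicate, mean ± SD.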

Compound | inhibition at 5 µM [1] | Activity [2] | IC50 [3]
CC(C)CCC(=O)[C@](C)(O)[C@H]1CC[C@H]2[C@@H]3C[C@H](O[C@@H]4O[C@H](C)[C@@H](O)[C@H](O[C@@H]5OC[C@@H](O[C@@H]6O[C@H](C)[C@@H](O)[C@H](O)[C@H]6O[C@@H]6O[C@H](C)[C@H](O)[C@H](O)[C@H]6O)[C@H](O)[C@H]5O[C@@H]5O[C@H](C)[C@@H](O)[C@H](O)[C@H]5O)[C@H]4O)[C@H]4C[C@@H](OS(=O)(=O)O)CC[C@]4(C)C3=CC[C@@]21C | 55% | inactive | 
CC(C)[C@H](C)[C@@H]1O[C@H]1[C@](C)(O)[C@H]1[C@@H](O)C[C@H]2[C@@H]3C[C@H](O[C@@H]4O[C@H](C)[C@@H](O)[C@H](O[C@@H]5O[C@H](C)[C@@H](O[C@@H]6O[C@H](CO)[C@@H](O)[C@H](O)[C@H]6O[C@@H]6O[C@H](C)[C@H](O)[C@H](O)[C@H]6O)[C@H](O)[C@H]5O[C@@H]5O[C@H](C)[C@@H](O)[C@H](O)[C@H]5O)[C@H]4O)[C@H]4C[C@@H](OS(=O)(=O)O)CC[C@]4(C)C3=CC[C@]12C |  | inactive | 6.4 µM
CC(C)CC(=O)C[C@](C)(O)[C@H]1CC[C@H]2[C@@H]3C[C@H](O[C@@H]4O[C@H](C)[C@@H](O)[C@H](O[C@@H]5OC[C@@H](O[C@@H]6O[C@H](CO)[C@@H](O)[C@H](O)[C@H]6O[C@@H]6O[C@H](C)[C@H](O)[C@H](O)[C@H]6O)[C@H](O)[C@H]5O[C@@H]5O[C@H](C)[C@@H](O)[C@H](O)[C@H]5O)[C@H]4O)[C@H]4C[C@@H](OS(=O)(=O)O)CC[C@]4(C)C3=CC[C@@]21C |  | inactive | 
CC(=O)[C@H]1CC[C@H]2[C@@H]3C[C@H](O[C@@H]4O[C@H](C)[C@@H](O)[C@H](O[C@@H]5OC[C@@H](O[C@@H]6O[C@H](C)[C@@H](O)[C@H](O)[C@H]6O[C@@H]6O[C@H](C)[C@H](O)[C@H](O)[C@H]6O)[C@H](O)[C@H]5O[C@@H]5O[C@H](C)[C@@H](O)[C@H](O)[C@H]5O)[C@H]4O)[C@H]4C[C@@H](OS(=O)(=O)O)CC[C@]4(C)C3=CC[C@]12C |  | inactive | 1.25 to 10 µM
CC(=O)[C@H]1CC[C@H]2[C@@H]3C[C@H](O[C@@H]4O[C@H](C)[C@@H](O)[C@H](O[C@@H]5OC[C@@H](O[C@@H]6O[C@H](CO)[C@H](O)[C@H](O)[C@H]6O[C@@H]6O[C@H](C)[C@H](O)[C@H](O)[C@H]6O)[C@H](O)[C@H]5O[C@@H]5O[C@H](C)[C@@H](O)[C@H](O)[C@H]5O)[C@H]4O)[C@H]4C[C@@H](OS(=O)(=O)O)CC[C@]4(C)C3=CC[C@]12C |  | inactive | 1.25 to 10 µM
CC(C)=CC[C@H](O)[C@](C)(O)[C@H]1CC[C@H]2[C@@H]3C[C@H](O[C@@H]4O[C@H](C)[C@@H](O)[C@H](O[C@@H]5OC[C@@H](O[C@@H]6O[C@H](C)[C@@H](O)[C@H](O)[C@H]6O[C@@H]6O[C@H](C)[C@H](O)[C@H](O)[C@H]6O)[C@H](O)[C@H]5O[C@@H]5O[C@H](C)[C@@H](O)[C@H](O)[C@H]5O)[C@H]4O)[C@H]4C[C@@H](OS(=O)(=O)O)CC[C@]4(C)C3=CC[C@]12C |  | inactive | 
C[C@H]1O[C@@H](O[C@H]2[C@H](O[C@@H]3CO[C@@H](O[C@@H]4[C@@H](O)[C@H](O[C@H]5C[C@@H]6C(=CC[C@@]7(C)[C@H]6CC[C@@H]7[C@@](C)(O)C(=O)/C=C/C(C)(C)O)[C@@]6(C)CC[C@H](OS(=O)(=O)O)C[C@H]56)O[C@H](C)[C@H]4O)[C@H](O[C@@H]4O[C@H](C)[C@@H](O)[C@H](O)[C@H]4O)[C@H]3O)O[C@H](C)[C@@H](O)[C@@H]2O)[C@H](O)[C@@H](O)[C@H]1O |  | inactive | 1.25 to 10 µM
CC(C)C(C)[C@H](O)[C@@H]1O[C@H]2C[C@H]3[C@@H]4C[C@H](O[C@@H]5O[C@H](C)[C@@H](O)[C@H](O[C@@H]6O[C@H](C)[C@@H](O[C@@H]7O[C@H](CO)[C@@H](O)[C@H](O)[C@H]7O[C@@H]7O[C@H](C)[C@H](O)[C@H](O)[C@H]7O)[C@H](O)[C@H]6O[C@@H]6O[C@H](C)[C@@H](O)[C@H](O)[C@H]6O)[C@H]5O)[C@H]5C[C@@H](OS(=O)(=O)O)CC[C@]5(C)C4=CC[C@]3(C)[C@H]2[C@@]1(C)O (stereo partly specified) |  | inactive | 1.25 to 10 µM
CCC(C)[C@H](O)[C@@H]1O[C@H]2C[C@H]3[C@@H]4C[C@H](O[C@@H]5O[C@H](C)[C@@H](O)[C@H](O[C@@H]6O[C@H](C)[C@@H](O[C@@H]7O[C@H](CO)[C@@H](O)[C@H](O)[C@H]7O[C@@H]7O[C@H](C)[C@H](O)[C@H](O)[C@H]7O)[C@H](O)[C@H]6O[C@@H]6O[C@H](C)[C@@H](O)[C@H](O)[C@H]6O)[C@H]5O)[C@H]5C[C@@H](OS(=O)(=O)O)CC[C@]5(C)C4=CC[C@]3(C)[C@H]2[C@@]1(C)O (stereo partly specified) | 40% | inactive | 
CC(C)CC[C@H](O)[C@](C)(O)[C@H]1CC[C@H]2[C@@H]3C[C@H](O[C@@H]4O[C@H](C)[C@@H](O)[C@H](O[C@@H]5OC[C@@H](O[C@@H]6O[C@H](C)[C@@H](O)[C@H](O)[C@H]6O[C@@H]6O[C@H](C)[C@H](O)[C@H](O)[C@H]6O)[C@H](O)[C@H]5O[C@@H]5O[C@H](C)[C@@H](O)[C@H](O)[C@H]5O)[C@H]4O)[C@H]4C[C@@H](OS(=O)(=O)O)CC[C@]4(C)C3=CC[C@]12C | 28% | inactive | 1.25 to 10 µM
CC(C)CC(=O)C[C@](C)(O)[C@H]1CC[C@H]2[C@@H]3C[C@H](O[C@@H]4O[C@H](C)[C@@H](O)[C@H](O[C@@H]5OC[C@@H](O[C@@H]6O[C@H](CO)[C@H](O)[C@H](O)[C@H]6O[C@@H]6O[C@H](C)[C@H](O)[C@H](O)[C@H]6O)[C@H](O)[C@H]5O[C@@H]5O[C@H](C)[C@@H](O)[C@H](O)[C@H]5O)[C@H]4O)[C@H]4C[C@@H](OS(=O)(=O)O)CC[C@]4(C)C3=CC[C@@]21C |  | inactive | 7 µM

Source: ChEMBL document CHEMBL4130468, “Furostane Series Asterosaponins and Other Unusual Steroid Oligoglycosides from the Tropical Starfish Pentaceraster regulus” (J Nat Prod, 2017)
